Laboratory results reported in ChEMBL document CHEMBL4184268, “Design, synthesis, and biological evaluation of inhibitors of the NADPH oxidase, Nox4” (Bioorg Med Chem, 2018).
Active and inactive are the calls of the source. The calls are words filed in the database; no cut-off is given here.

How the values were obtained:
[1] = Effect on hypoxanthine/xanthine oxidase-induced superoxide radical scavenging activity up to 100 uM incubated for 1 min measured for 15 mins by cytochrome C assay; format: functional
Outline: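 Superoxide from hypoxanthine (100 μM)/xanthine oxidase in PBS with catalase (200 U/mL), compound 1–100 μM, detected by cytochrome C (46 μM) reduction at 550 nm. After 1 min stabilization, read kinetically 1/min for 15 min. Linear slope gave % scavenging. SOD (575 U/mL) as positive control. Means ± SEM of 4 experiments, ANOVA/Dunnett.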

[2] = Effect on hydrogen peroxide radical scavenging activity up to 100 uM measured after 5 mins by Amplex Red assay; format: functional
Outline: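 Cell-free H2O2 consumption. Exogenous H2O2 incubated 5 min with compound (1–100 μM) in reaction buffer. Amplex Red/horseradish peroxidase then added for 30 min at room temperature in the dark. Resorufin read at ex 530/em 590 nm. DMSO solvent control. Means ± SEM of 3 independent experiments, one-way ANOVA with Dunnett's test.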

NADPH oxidase 4 = target: T1, NADPH oxidase 4 (Homo sapiens, UniProt Q9NPH5); experiment: Inhibition of Nox4 in HASMCs assessed as reduction in TGFbeta-induced increase in smooth muscle alpha actin level pretreated for 30 mins followed by TGFbeta stimulation after 24 hrs by Western blot analysis
T1 sequence (Q9NPH5 whole entry): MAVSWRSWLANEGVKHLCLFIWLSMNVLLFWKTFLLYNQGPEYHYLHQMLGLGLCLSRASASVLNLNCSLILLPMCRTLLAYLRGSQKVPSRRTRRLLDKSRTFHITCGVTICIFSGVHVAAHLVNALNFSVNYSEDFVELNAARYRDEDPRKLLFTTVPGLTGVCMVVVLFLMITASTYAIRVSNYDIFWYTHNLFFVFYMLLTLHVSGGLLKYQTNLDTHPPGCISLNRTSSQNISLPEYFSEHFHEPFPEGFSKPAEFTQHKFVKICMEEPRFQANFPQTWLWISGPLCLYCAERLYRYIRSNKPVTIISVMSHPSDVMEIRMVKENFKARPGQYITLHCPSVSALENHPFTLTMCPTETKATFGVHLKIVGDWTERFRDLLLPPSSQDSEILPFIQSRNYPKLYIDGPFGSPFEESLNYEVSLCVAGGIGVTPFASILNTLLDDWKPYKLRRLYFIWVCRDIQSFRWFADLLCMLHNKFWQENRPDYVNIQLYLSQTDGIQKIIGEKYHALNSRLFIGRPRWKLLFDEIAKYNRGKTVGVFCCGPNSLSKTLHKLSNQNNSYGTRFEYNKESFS
Outline: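 HASMs (<passage 10) at 80% confluence, serum-reduced (0.1% FBS) 24 h, pretreated 30 min with compound (1–100 μM), then TGF-β 2 ng/ml for 24 h. Lysates blotted for α-SMA normalized to β-tubulin, ECL detection. TGF-β alone set as 100%. IC50 by non-linear regression, means ± SEM from 3–4 independent experiments.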

HASMC = experiment: Effect on TGFbeta-induced Nox4 mRNA expression in HASMCs at 1 to 100 uM pretreated for 30 mins followed by TGFbeta addition measured after 24 hrs by qPCR analysis; format: functional, cell-based; conditions: Homo sapiens
[3] = Cytotoxicity against HASMCs assessed as cell viability at 10 uM after 24 hrs by calcein/AM/ethidium homodimer-1 staining based fluorescence microscopic analysis relative to control; conditions: human, HASMC cells; read-out: Activity
Outline: (§1)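 HASMs (before passage 10) grown to 80% confluence, then serum-reduced (0.1% FBS) for 24 h. Cells were pretreated with compound for 30 min, then given TGF-β (2 ng/ml) for 24 h. Stained with calcein/AM (2 μM) and ethidium homodimer-1 (4 μM) for 10 min at room temperature, read by fluorescence microscopy. Controls: untreated cells as negative, 70% ethanol for 30 min as positive.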

[4] = Cytotoxicity against HASMCs assessed as cell viability at 100 uM after 24 hrs by calcein/AM/ethidium homodimer-1 staining based fluorescence microscopic analysis relative to control; conditions: human, HASMC cells; read-out: Activity; outline: as §1

For COc1ccc(S(=O)(=O)N2CCN(c3ccc(C(F)(F)F)cc3)C2=O)cc1, the Activity [1] was “inactive”, the Activity [2] was “inactive” and the IC50 (NADPH oxidase 4) was 0.5 µM. For the same compound, the Activity (HASMC) was “inactive” and the viability at 24 h, 10 µM [3] was 97%.
With COc1ccc(S(=O)(=O)N2CCCN(c3ccc(C(F)(F)F)cc3)C2=O)cc1 the Activity [1] was “inactive”, the Activity [2] was “inactive” and the IC50 (NADPH oxidase 4) was 27 µM. The Activity (HASMC) was “inactive” and the viability at 24 h, 100 µM [4] was 92%.
With O=C1N(c2ccc(C(F)(F)F)cc2)CCCN1S(=O)(=O)c1ccc(F)cc1 the Activity [1] was “inactive”, the Activity [2] was “inactive” and the IC50 (NADPH oxidase 4) was 3.7 µM. The Activity (HASMC) was “inactive” and the viability at 24 h, 100 µM [4] was 100%.
